From ChEMBL document CHEMBL1122207, “Antitumor agents. 2. Bisguanylhydrazones of anthracene-9,10-dicarboxaldehydes” (1982)

Assays:
Type in all cases: functional
Mus musculus [1] = organism: Mus musculus; assay: Number of survivors of the total treated mice with B-16 melanoma, at 60 days.
Summary of the method: (§1)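 BDF1 mice were implanted ip with a homogenate from 0.05 g of B-16 melanoma and dosed ip on days 1-9. Cures are survivors over total at 60 days.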

Mus musculus [2] = organism: Mus musculus; assay: Anticancer activity measured as the number of survivors of the total treated mice with P-388 leukemia at 30 days.
Summary of the method: (§2)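 BDF1 or CDF1 mice given 10^6 ascitic P-388 leukemia cells ip, then treated ip on days 1, 5 and 9. Cures are survivors over total treated at 30 days.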

Mus musculus [3] = assay: Percent increase in median life span of BDF1 mice with P-388 leukemia at dose 6.25 mg/kg administered intraperitoneally; conditions: BDF1, P388, ip, route intraperitoneal
Mus musculus [4] = assay: Percent increase in median life span of BDF1 mice with B-16 melanoma at dose 3.00 mg/kg administered intraperitoneally; conditions: BDF1, B16, ip, route intraperitoneal
Summary of the method: (§3)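 BDF1 mice were implanted ip with a homogenate from 0.05 g of B-16 melanoma. Ip dosing ran on days 1-9, starting 24 h after implant, in dose-response studies following NCI protocols. The read-out was percent increase in life span (ILS). T/C ≥125% was taken as significant.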

Mus musculus [5] = assay: Percent increase in median life span of BDF1 mice with P-388 leukemia at dose 160 mg/kg administered intraperitoneally; conditions: BDF1, P388, ip, route intraperitoneal
Mus musculus [6] = assay: Percent increase in median life span of BDF1 mice with B-16 melanoma at dose 3.1 mg/kg administered intraperitoneally; conditions: BDF1, B16, ip, route intraperitoneal; summary of the method: as §3
Mus musculus [7] = organism: Mus musculus; assay: Cures is the number of survivors of the total treated mice (10) with B-16 melanoma, at 60 days; summary of the method: as §1
Mus musculus [8] = assay: Percent increase in median life span of BDF1 mice with B-16 melanoma at dose 6.25 mg/kg administered intraperitoneally; conditions: BDF1, B16, ip, route intraperitoneal; summary of the method: as §3
Mus musculus [9] = assay: Percent increase in median life span of BDF1 mice with P-388 leukemia at dose 3.1 mg/kg administered intraperitoneally; conditions: BDF1, P388, ip, route intraperitoneal
Mus musculus [10] = organism: Mus musculus; assay: Cures is the number of survivors of the total treated mice (12) with P-388 leukemia, at 30 days.; summary of the method: as §2
Mus musculus [11] = organism: Mus musculus; assay: Cures is the number of survivors of the total treated mice (10) with advanced B-16 melanoma, at 30 days.
Mus musculus [12] = organism: Mus musculus; assay: Cures is the number of survivors of the total treated mice (10) with B-16 melanoma, at 60 days.; summary of the method: as §1
Mus musculus [13] = organism: Mus musculus; assay: Cures is the number of survivors of the total treated mice (10) with Colon 26, at 60 days.
Mus musculus [14] = assay: Percent increase in median life span of BDF1 mice with B-16 melanoma at dose 6.25 mg/kg administered intraperitoneally; 1-9 days of ip treatment relative to tumor inoculation; conditions: BDF1, B16, ip, route intraperitoneal; summary of the method: as §3
Mus musculus [15] = assay: Percent increase in median life span of BDF1 mice with Colon 26 at dose 12.5 mg/kg administered intraperitoneally; 1, 5, 9 days of ip treatment relative to tumor inoculation; conditions: BDF1, Colon 26, ip, 216 h, route intraperitoneal
Mus musculus [16] = assay: Percent increase in median life span of BDF1 mice with L-1210 leukemia at dose 6.2 mg/kg administered intraperitoneally; 1, 5, 9 days of ip treatment relative to tumor inoculation; conditions: BDF1, L1210, ip, 216 h, route intraperitoneal
Summary of the method: (§4)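 BDF1 or CDF1 mice given 10^6 ascitic leukemia cells ip, then dosed ip on days 1, 5 and 9. Read-out is percent increase in life span versus untreated controls. Cures were scored as survivors/total at 30 days; when cures reached 50% or more, the run was extended until a specific ILS could be calculated. T/C ≥125% counted as significant.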

Mus musculus [17] = assay: Percent increase in median life span of BDF1 mice with P-388 leukemia at dose 6.25 mg/kg administered intraperitoneally; range 125-145%; 1, 5, 9 days of ip treatment relative to tumor inoculation; conditions: BDF1, P388, ip, 216 h, route intraperitoneal; summary of the method: as §4
Mus musculus [18] = assay: Percent increase in median life span of BDF1 mice with advanced B-16 melanoma at dose 6.2 mg/kg administered intraperitoneally; 5, 9, 13 days of ip treatment relative to tumor inoculation; conditions: B16, ip, 312 h, route intraperitoneal
Mus musculus [19] = organism: Mus musculus; assay: Cures is the number of survivors of the total treated mice (5) with L-1210 leukemia, at 30 days.
Mus musculus [20] = assay: Percent increase in median life span of BDF1 mice with P-388 leukemia at dose 18.8 mg/kg administered intraperitoneally; conditions: BDF1, P388, ip, route intraperitoneal
Mus musculus [21] = assay: Percent increase in median life span of BDF1 mice with P-388 leukemia at dose 225 mg/kg administered intraperitoneally; conditions: BDF1, P388, ip, route intraperitoneal

Br.Br.CN(C)CC/N=C(\S)N/N=C/c1c2ccccc2c(/C=N/N/C(S)=N/CCN(C)C)c2ccccc12
Cures (Mus musculus [1]): 0 | Cures (Mus musculus [2]): 0 | ILS at 6.25 mg/kg (Mus musculus [3]): 106% | ILS at 3 mg/kg (Mus musculus [4]): 47%

Cc1cc2c(/C=N/NC3=NCCN3)c3ccccc3c(/C=N/NC3=NCCN3)c2cc1C.Cl.Cl
Cures (Mus musculus [1]): 0 | Cures (Mus musculus [2]): 0 | ILS at 160 mg/kg (Mus musculus [5]): 77% | ILS at 3.1 mg/kg (Mus musculus [6]): 76%

CCc1ccc2c(/C=N/NC3=NCCN3)c3ccccc3c(/C=N/NC3=NCCN3)c2c1.Cl.Cl
Cures (Mus musculus [2]): 0 | Cures (Mus musculus [7]): 1 | ILS at 6.25 mg/kg (Mus musculus [8]): 97% | ILS at 3.1 mg/kg (Mus musculus [9]): 64%

Cc1ccc2c(/C=N/NC3=NCCN3)c3ccccc3c(/C=N/NC3=NCCN3)c2c1.Cl.Cl
Cures (Mus musculus [10]): 1 | Cures (Mus musculus [11]): 3 | Cures (Mus musculus [12]): 4 | Cures (Mus musculus [13]): 0 | ILS at 6.25 mg/kg (Mus musculus [14]): 172% | ILS at 12.5 mg/kg (Mus musculus [15]): ≥ 63% | ILS at 6.2 mg/kg (Mus musculus [16]): 42% | ILS at 6.25 mg/kg (Mus musculus [17]): 145% | ILS at 6.2 mg/kg (Mus musculus [18]): 35% | Cures (Mus musculus [19]): 0

Cc1ccc(C)c2c(/C=N/NC3=NCCN3)c3ccccc3c(/C=N/NC3=NCCN3)c12.Cl.Cl
Cures (Mus musculus [1]): 0 | Cures (Mus musculus [2]): 0 | ILS at 18.8 mg/kg (Mus musculus [20]): 57%

C(=N\NC1=NCCN1)/C1c2ccccc2C(/C=N/NC2=NCCN2)c2cc3ccccc3cc21 (stereo unspecified)
ILS at 225 mg/kg (Mus musculus [21]): 105%
